Results published in ChEMBL document CHEMBL3286372, “Design, synthesis and structure-activity relationship of novel semi-synthetic flavonoids as antiproliferative agents” (2014).

What was measured:
[1] = Growth inhibition of human PC549 cells after 48 hrs by coulter counting analysis; assay type: functional
Summary of the method: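 Five-dose NCI-60 follow-up, 0.01–100 µM, made from DMSO stock in buffered saline (final DMSO <1%), in duplicate wells. Cells in RPMI 1640 with 10% FBS at 6×10^4 cells/ml, 37 °C, 5% CO2, 48 h. Cells diluted tenfold in saline, Coulter-counted and corrected for dilution. GI50, TGI and LC50 taken from log concentration–percent growth curves.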

[2] = test system: HL-60(TB); experiment: Growth inhibition of human HL-60(TB) cells after 48 hrs by coulter counting analysis; assay type: functional; details: HL-60, 48 h
Summary of the method: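 Five-dose screen (0.01-100 µM, DMSO-solubilized, under 1% DMSO final), cells in RPMI 1640 + 10% FBS at 6×10^4 cells/ml, duplicate wells, 37 °C, 5% CO2, 48 h. Cells then diluted tenfold in saline and counted by Coulter counter with dilution correction. Controls held buffer/saline/DMSO at matching dilutions. GI50 derived from log concentration-percent growth inhibition curves.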

[3] = Growth inhibition of human […] cells after 48 hrs by coulter counting analysis; assay type: functional
Summary of the method: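 NCI five-dose screen at 0.01-100 µM, diluted from DMSO stocks in buffered saline (final DMSO <1%). Cells at 6×10^4 cells/ml in RPMI 1640 with 10% FBS, in duplicate wells, at 37 °C under 5% CO2 for 48 h. Cells diluted tenfold in saline and Coulter-counted. GI50, TGI and LC50 taken from log concentration-growth inhibition curves.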

[4] = test system: KM12; experiment: Growth inhibition of human KM12 cells at 10 uM after 48 hrs by sulforhodamine B assay relative to control; assay type: functional; details: KM12, 48 h, read-out: GI
Summary of the method: (§1)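 NCI-60 primary screen at a single dose of 10 µM with 48 h continuous exposure. Growth or viability read by sulforhodamine B protein staining and expressed as percent growth inhibition versus untreated cells.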

[5] = test system: RPMI-8226; experiment: Growth inhibition of human RPMI8226 cells at 10 uM after 48 hrs by sulforhodamine B assay relative to control; assay type: functional; details: RPMI-8226, 48 h, read-out: GI
Summary of the method: (§2)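 NCI-60 primary screen at a single 10 µM dose. Continuous 48 h exposure, with growth or viability estimated by sulforhodamine B protein staining. Reported as percent growth inhibition of treated cells relative to untreated growth.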

[6] = test system: HCT-116; experiment: Growth inhibition of human HCT116 cells at 10 uM after 48 hrs by sulforhodamine B assay relative to control; assay type: functional; details: HCT-116, 48 h, read-out: GI; summary of the method: as §1
[7] = test system: MDA-MB-435; experiment: Growth inhibition of human MDA-MB-435 cells at 10 uM after 48 hrs by sulforhodamine B assay relative to control; assay type: functional; details: MDA-MB-435, 48 h, read-out: GI; summary of the method: as §1
[8] = test system: SR; experiment: Growth inhibition of human SR cells at 10 uM after 48 hrs by sulforhodamine B assay relative to control; assay type: functional; details: read-out: GI; summary of the method: as §2
[9] = test system: MDA-MB-468; experiment: Growth inhibition of human MDA-MB-468 cells at 10 uM after 48 hrs by sulforhodamine B assay relative to control; assay type: functional; details: MDA-MB-468, 48 h, read-out: GI; summary of the method: as §2
[10] = test system: DU-145; experiment: Growth inhibition of human DU145 cells at 10 uM after 48 hrs by sulforhodamine B assay relative to control; assay type: functional; details: DU-145, 48 h, read-out: GI; summary of the method: as §1
[11] = Growth inhibition of human OVCAR8 cells at 10 uM after 48 hrs by sulforhodamine B assay relative to control; assay type: functional; details: OVCAR-8, 48 h, read-out: GI; summary of the method: as §2
[12] = test system: CAKI-1; experiment: Growth inhibition of human CAKI-1 cells at 10 uM after 48 hrs by sulforhodamine B assay relative to control; assay type: functional; details: CAKI-1, 48 h, read-out: GI; summary of the method: as §1
[13] = test system: NCI-H23; experiment: Growth inhibition of human NCI-H23 cells at 10 uM after 48 hrs by sulforhodamine B assay relative to control; assay type: functional; details: NCI-H23, 48 h, read-out: GI; summary of the method: as §2
[14] = test system: SNB-75; experiment: Growth inhibition of human SNB75 cells at 10 uM after 48 hrs by sulforhodamine B assay relative to control; assay type: functional; details: SNB-75, 48 h, read-out: GI; summary of the method: as §2
[15] = Growth inhibition of human LOXIMVI cells at 10 uM after 48 hrs by sulforhodamine B assay relative to control; assay type: functional; details: LOX IMVI, read-out: GI; summary of the method: as §1
[16] = test system: HL-60(TB); experiment: Growth inhibition of human HL-60(TB) cells at 10 uM after 48 hrs by sulforhodamine B assay relative to control; assay type: functional; details: HL-60, 48 h, read-out: GI
Summary of the method: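 Single-dose primary screen at 10 µM across the NCI 60 panel, 48 h continuous exposure. Growth estimated by sulforhodamine B protein staining and reported as percentage growth inhibition relative to untreated control.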

[17] = Growth inhibition of human OVCAR3 cells at 10 uM after 48 hrs by sulforhodamine B assay relative to control; assay type: functional; details: OVCAR-3, 48 h, read-out: GI; summary of the method: as §2
[18] = test system: PC-3; experiment: Growth inhibition of human PC3 cells at 10 uM after 48 hrs by sulforhodamine B assay relative to control; assay type: functional; details: PC-3, 48 h, read-out: GI; summary of the method: as §2
[19] = test system: ACHN; experiment: Growth inhibition of human ACHN cells at 10 uM after 48 hrs by sulforhodamine B assay relative to control; assay type: functional; details: read-out: GI; summary of the method: as §1
[20] = test system: SF-268; experiment: Growth inhibition of human SF268 cells at 10 uM after 48 hrs by sulforhodamine B assay relative to control; assay type: functional; details: SF-268, 48 h, read-out: GI; summary of the method: as §2
[21] = Growth inhibition of human HCT15 cells at 10 uM after 48 hrs by sulforhodamine B assay relative to control; assay type: functional; details: HCT-15, 48 h, read-out: GI; summary of the method: as §1
[22] = test system: Mus musculus; experiment: Decrease in cyclin D1 level in tumor of BALB mouse allografted with mouse EAC cells at 6 mg/kg, ip for 5 days competitive ELISA relative to control; assay type: functional, Ehrlich; design: scale not given: the % may be the effect or the level left; details: route intraperitoneal
Summary of the method: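 Mice bearing s.c. Ehrlich tumours (2×10^5 EAC cells, grown 2 wk) were given daily i.p. saline, 3 or 6 mg/kg for 5 days. Tumours were excised, washed in cold saline and blotted, and a 10% homogenate was made in phosphate buffered saline. Cyclin D1 was measured by competitive ELISA with samples in duplicate. Mean ± SEM, n = 6.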

[23] = test system: Ehrlich; experiment: Antitumor activity against mouse EAC cells allografted in BALB mouse assessed as tumor growth inhibition at 3 mg/kg, ip for 5 days relative to control; assay type: functional; details: 120 h, route intraperitoneal, read-out: TGI
Summary of the method: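 Female BALB mice; Ehrlich ascites carcinoma cells, 2×10^5 cells/mouse in 0.2 ml saline, injected s.c. into the left hind leg and grown 2 wk. Daily i.p. saline (control), 3 or 6 mg/kg for 5 days. Caliper size V = 0.4×a(b)^2, taken just before the first dose and 24 h after the last. Mean ± SEM, n = 6; ANOVA with Tukey-Kramer.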

[24] = test system: U-251; experiment: Growth inhibition of human U251 cells at 10 uM after 48 hrs by sulforhodamine B assay relative to control; assay type: functional; details: U-251, 48 h, read-out: GI
Summary of the method: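 NCI-60 primary single-dose screen at 10 µM with continuous 48 h exposure. Cell viability/growth read by sulforhodamine B protein staining. Reported as percent growth inhibition relative to untreated cells.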

[25] = test system: M14; experiment: Growth inhibition of human M14 cells at 10 uM after 48 hrs by sulforhodamine B assay relative to control; assay type: functional; details: M14, 48 h, read-out: GI; summary of the method: as §1

SMILES: COc1c(C(=O)/C=C/c2ccc(Cl)cc2)c(O)c(Br)c2occc12
- GI50 [1]: 2.54 µM
- GI50 [2]: 1.72 µM
- GI50 [3]: 3.12 µM

SMILES: COc1ccccc1/C=C/C(=O)c1c(O)cc2occc2c1OC
- inhibition of growth at 10 µM [4]: 63%
- inhibition of growth at 10 µM [5]: 86%
- inhibition of growth at 10 µM [6]: 66%
- inhibition of growth at 10 µM [7]: 74%
- inhibition of growth at 10 µM [8]: 62%
- inhibition of growth at 10 µM [9]: 84%
- inhibition of growth at 10 µM [10]: 78%

SMILES: C=CCc1c2c(c(OC)c3ccoc13)C(=O)/C(=C/c1ccccc1OC)O2
- inhibition of growth at 10 µM [11]: 61%
- inhibition of growth at 10 µM [12]: 62%
- inhibition of growth at 10 µM [5]: 71%
- inhibition of growth at 10 µM [6]: 79%
- inhibition of growth at 10 µM [13]: 80%
- inhibition of growth at 10 µM [14]: 64%
- inhibition of growth at 10 µM [15]: 62%
- inhibition of growth at 10 µM [10]: 65%

SMILES: COc1c2occc2c(OC)c2c(=O)c(CN3CCOCC3)c(/C=C/c3ccc(Cl)cc3)oc12
- inhibition of growth at 10 µM [16]: 60%
- inhibition of growth at 10 µM [11]: 60%
- inhibition of growth at 10 µM [12]: 61%
- inhibition of growth at 10 µM [5]: 60%
- inhibition of growth at 10 µM [17]: 68%
- inhibition of growth at 10 µM [18]: 72%
- inhibition of growth at 10 µM [19]: 66%
- inhibition of growth at 10 µM [9]: 86%
- inhibition of growth at 10 µM [20]: 67%

SMILES: COc1ccc(-c2cc(=O)c3c(OC)c4ccoc4c(/C=C/C=O)c3o2)cc1
- GI50 [2]: 2.72 µM

SMILES: COc1c2ccoc2c(/C=C/C=O)c2oc(-c3ccccc3)cc(=O)c12
- GI50 [2]: 2.33 µM

SMILES: COc1c(C(=O)/C=C/c2ccccc2)c(O)cc2occc12
- inhibition of growth at 10 µM [4]: 64%
- inhibition of growth at 10 µM [5]: 86%
- inhibition of growth at 10 µM [6]: 68%
- inhibition of growth at 10 µM [7]: 68%
- inhibition of growth at 10 µM [14]: 86%
- inhibition of growth at 10 µM [8]: 72%
- inhibition of growth at 10 µM [10]: 75%

SMILES: COc1c2occc2c(OC)c2c(=O)c(CN3CCOCC3)c(/C=C/c3ccc(N(C)C)cc3)oc12
- GI50 [1]: 2.87 µM
- inhibition of growth at 10 µM [16]: 64%
- inhibition of growth at 10 µM [11]: 80%
- inhibition of growth at 10 µM [4]: 73%
- inhibition of growth at 10 µM [5]: 80%
- inhibition of growth at 10 µM [6]: 82%
- GI50 [2]: 1.55 µM
- LC50 [2]: 9.7 µM
- inhibition of growth at 10 µM [13]: 80%
- inhibition of growth at 10 µM [17]: 88%
- inhibition of growth at 10 µM [14]: 99%
- inhibition of growth at 10 µM [21]: 67%
- inhibition of growth at 10 µM [18]: 87%
- inhibition of growth at 10 µM [19]: 89%
- inhibition of growth at 10 µM [15]: 65%
- GI50 [3]: 1.68 µM
- Activity [22]: 59.1%
- inhibition of growth at 10 µM [9]: 70%
- inhibition of growth at 10 µM [10]: 93%
- inhibition in vivo at 3 mg/kg [23]: 62.1%
- inhibition of growth at 10 µM [24]: 69%
- inhibition of growth at 10 µM [25]: 63%
